Screens as filed in PubChem BioAssay.
Thrombin inh: thrombin (human) inhibition. alpha-thrombin, Boc-VPR-AMC fluorogenic substrate cleavage. P00734. inhibition, % at 5 µM. hit rate 0.26% among 220,000;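 active means inhibition at or above 40%; inactive means inhibition below 40%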
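Test system: human alpha-thrombin; medium: pH 7.5 Tris-saline with Tween 20; times: reaction at room temperature; signal: AMC fluorescence at 355 nm excitation and 460 nm emission; also added: Boc-VPR-AMC substrate, 15 µM final; dosing: one concentration per compound, 5 µM, with 0.2% DMSO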
hK5 inh: blocks human kallikrein 5 protease activity. Q9Y337. recombinant hK5, fluorogenic AMC substrate cleavage. inhibition, % at 5 µM. hit rate 0.59% among 210,000;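 active means inhibition of 40% or more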
Tb hexokinase: blocks Trypanosoma brucei hexokinase 1 activity; AID 1430; recombinant TbHK1, G6PDH-coupled NADH A340; hit rate 0.11% among 220,000; inhibition, % at 10 µM;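 active means inhibition of 50% or more in the single-dose primary screen; inactive means inhibition below 50%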
FXIa inh: blocks human coagulation factor XIa protease activity | purified FXIa, Boc-Glu-Ala-Arg-AMC fluorogenic substrate | inhibition, % at 5 µM | hit rate 0.14% among 220,000 | AID 798;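 active means inhibition of at least 40%; inactive means inhibition below 40%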;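 further: fluorescence of freed AMC excited at 355 nm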
FXIIa inh: blocks human coagulation factor XIIa protease activity | purified FXIIa, Boc-QGR-AMC fluorogenic substrate, 2 h | inhibition, % at 5 µM | hit rate 0.3% among 220,000; in the data active means inhibition above about 40%
Target sequence (P00748 20-372 limits assumed): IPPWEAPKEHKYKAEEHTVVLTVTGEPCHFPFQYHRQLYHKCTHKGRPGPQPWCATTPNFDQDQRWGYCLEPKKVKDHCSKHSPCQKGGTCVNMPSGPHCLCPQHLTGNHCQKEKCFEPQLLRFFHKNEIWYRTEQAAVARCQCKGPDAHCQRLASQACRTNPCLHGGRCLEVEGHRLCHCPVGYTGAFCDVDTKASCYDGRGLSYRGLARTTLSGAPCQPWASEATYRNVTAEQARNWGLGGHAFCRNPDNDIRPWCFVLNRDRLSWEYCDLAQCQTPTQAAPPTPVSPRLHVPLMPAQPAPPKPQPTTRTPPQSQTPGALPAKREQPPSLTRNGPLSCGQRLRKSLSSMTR
Target sequence (P00748 373-615 limits assumed): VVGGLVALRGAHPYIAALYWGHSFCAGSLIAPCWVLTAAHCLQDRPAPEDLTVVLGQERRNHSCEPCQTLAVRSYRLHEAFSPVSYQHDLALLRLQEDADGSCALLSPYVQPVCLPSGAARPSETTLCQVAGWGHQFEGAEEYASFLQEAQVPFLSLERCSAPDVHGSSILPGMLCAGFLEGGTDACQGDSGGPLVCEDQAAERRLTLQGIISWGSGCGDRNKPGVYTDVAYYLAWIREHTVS
Of the large screens only hits and unclear results are named; the others gave an inactive call. In the library only some 1.1% were active in any assay of this set; here they are far more common.

COC(=O)c1ccccc1NC(=S)N1CCN(c2ccc(OC)cc2)CC1	none
Fc1ccc(Cn2c(-c3cscn3)nc3ccccc32)c(Cl)c1	none
O=C(NC(NC(=O)c1ccccc1)C(=O)c1ccccc1)c1ccccc1	none
Nc1ncnc2nc(SCCN3CCCCC3)[nH]c12	Thrombin inh 76
Cc1ccc2c(c1)c1c3n2CCCNC3CCC1 (centres undefined)	Thrombin inh 40.8
COc1ccc2o/c(=N/NC(=S)Nc3ccccc3)c(C(N)=O)cc2c1	none
C=CCOC(=O)C1=C(C)N=C2SCCC(=O)N2C1c1cccs1 (centres undefined)	FXIIa inh 71.4
COC(=O)c1c(NC(=O)COC(=O)Cn2cnc3ccccc32)sc(C)c1C	FXIa inh 44
N#Cc1c(/N=C/c2ccco2)sc2c1CCC2	Thrombin inh 104
CCOc1cc2c3c(c1)C1(C(=O)N3C(C)(C)C=C2C)C(C#N)=C(N)Oc2cc(O)ccc21 (centres undefined)	none
O=C(O)/C=C/c1cn(-c2ccccc2)nc1-c1cc2ccccc2o1	none
O=C(N/N=C/c1ccc(OCc2cnc(Cl)s2)cc1)c1ccncc1	Thrombin inh 49.5, FXIIa inh 66.2
Cc1ccnc(NC(=O)c2ccc([N+](=O)[O-])o2)c1	Thrombin inh 100.9
COc1ccc(NC(=O)c2oc3ccc(S(=O)(=O)N4CCC5(CC4)OCCO5)cc3c2C)cc1	hK5 inh 100
CCn1cc(C(=O)NCc2cccc(F)c2)c(=O)c2cc(F)c(N3CCN(C(=O)c4ccco4)CC3)cc21	none
O=C(/C=C/c1ccccc1)NCCc1ccccc1	none
O=C(c1ccccc1)C1CN(c2ccccc2)CC1c1ccc(Cl)cc1 (centres undefined)	hK5 inh 62.0, FXIIa inh 53.7
O=C(COC(=O)c1ccc(Br)cc1)Nc1ccccc1Br	none
Cc1cc(Nc2ccc(Br)cc2)n2nc(C)nc2n1	none
NC(=S)N1CCCc2ccccc21	none
Cn1ncc2c(=O)[nH]cnc21	none
COc1ccc2c(=O)c(-c3ccc(OC)c(OC)c3)coc2c1	none
Cc1ccc(N=Nc2ccc(O)c3ncccc23)cc1C	none
COc1ccc(/C=N/NC(=O)COc2cc(C)cc(C)c2)cc1COC(C)=O	none
Cc1ccc(S(=O)(=O)CC(=O)c2cc(C)c(O)c(C)c2)cc1	none
Cc1ccc(N(C(=O)C2CCCC2)C2C=CS(=O)(=O)C2)cc1 (centres undefined)	hK5 inh 114.4
Cc1cc(C)nc(SCc2cc(=O)c(OC(=O)c3ccc(S(=O)(=O)N4CCCC4)cc3)co2)n1	none
Cc1cccc(CS(=O)(=O)c2nnc([C@H](Cc3ccccc3)NC(=O)OC(C)(C)C)o2)c1	none
O=C(O)CSCC(=O)NCc1cccc(C(F)(F)F)c1	Thrombin inh 40.5
COc1ccccc1OCC(=O)N/N=C1/C=C(C)CC1	none
Cc1ccnc(NC(=O)CCCOc2ccc(Cl)cc2C)c1	hK5 inh 41.3
Cc1ccc(C)c(C(=O)Cn2ncc(Cl)c(Cl)c2=O)c1	none
COc1ccc(CNC(=O)CNC(=O)c2c(C)nn(C)c2Cl)cc1	none
Nc1cccc2c1C(=O)N(C(=O)c1ccco1)C2=O	Thrombin inh 47
O=[N+]([O-])c1ccc(Nc2ccc(F)cc2)nc1	hK5 inh 55
NC(=O)CSc1nnc(-c2ccc([N+](=O)[O-])cc2)o1	none
O=C(O)C1C(c2ccccc2)C(C(=O)Oc2ccccc2)C1c1ccccc1 (centres undefined)	none
COC(=O)CS(=O)(=O)c1nnc([C@H](Cc2ccccc2)NC(=O)OC(C)(C)C)o1	FXIIa inh 42.1
Cc1cc(C(=O)Cn2nc(C(=O)O)c3ccccc3c2=O)c(C)n1-c1cccc(C(F)(F)F)c1	FXIa inh 71.7
O=C(O)c1cccc(N2CCCC2)c1	hK5 inh 128
O=Cc1ccc(OCC(=O)Nc2ccccc2C(F)(F)F)cc1	FXIIa inh 64
O=C(c1ccccc1Cl)N1CCC(n2cccc2)CC1	none
CC(C)(/C=N/NC(=O)CSCc1ccccc1Cl)CCC#N	none
C#CCOCCOCCOCCNc1nc(N2CCN(C(=O)Cn3cc(CCCCN)nn3)CC2)nc(N2CCN(C(=O)[C@H](C)n3cc(CCCN=C(N)N)nn3)CC2)n1	none
CCN(CC)C(=O)c1ccc(NS(=O)(=O)c2ccc(/C=C/C(=O)O)cc2)cc1	hK5 inh 44.1 (no result: Thrombin inh)
CC1CCC(NC(=O)C2c3ccccc3C(=O)N2Cc2cccs2)CC1 (centres undefined)	hK5 inh 44
Cn1nc(C(F)(F)F)c(-c2ccccc2)c1NC(=O)CSCC(=O)O	none
COc1cccc(/C=N/n2c(N)c(S(=O)(=O)c3cccs3)c3nc4ccccc4nc32)c1OC	FXIIa inh 44
O=C(N/N=C/c1ccc(F)cc1)c1c(O)c2ccccc2[nH]c1=O	none
COc1ccccc1NC(=O)CCS(=O)(=O)c1ccccc1	Thrombin inh 52
O=C(NC1C/C(=N/O)c2cc3c(cc21)OCO3)C(F)(F)F (centres undefined)	none
O=C(CN(C(=O)CSc1nnc(COc2ccccc2)o1)c1ccc(F)cc1)NC1CCCCC1	hK5 inh 130
O=C1CC(c2ccccc2)n2nc(NS(=O)(=O)c3ccccc3)nc2N1 (centres undefined)	none
CCN(Cc1ccccc1)C(=O)CSc1ccccc1C(=O)O	none
O=C(Nc1ccccc1O)c1ccc(NS(=O)(=O)c2cccc3cccnc23)cc1	none
CS(=O)(=O)N(CC(=O)NCc1ccncc1)C1CCCCC1	none
O=C(O)c1cc(Sc2ccc(Br)cc2)nc2ccccc12	hK5 inh 43.2
O=C(COc1ccc(Cl)cc1Cl)Nc1nc2n(n1)C(c1ccccc1)CC(=O)N2 (centres undefined)	hK5 inh 58
CCCCCCCCCC(=O)Nn1cnc2ccccc2c1=O	hK5 inh 70, FXIIa inh 52
Cc1ccccc1NC(=O)CCN1CCc2ccccc2C1	none
C=C1CCN(C(C)C(=O)O)S(=O)(=O)c2ccccc21 (centres undefined)	none
CCNc1nc(SCCOc2ccc(Cl)cc2Cl)nc(N(C)C)n1	none
CN(C)N=Nc1ccc(S(N)(=O)=O)cc1	none
CS(=O)(=O)N(Cc1ccccc1)c1ccc(C(=O)NC2CCCCC2O)cc1 (centres undefined)	FXIIa inh 106.2
CCOc1ccc(CSCCNC(=S)Nc2ccccc2)cc1	hK5 inh 50.7
CCOCCCNS(=O)(=O)c1ccc(NC(=O)c2ccc(OC)c([N+](=O)[O-])c2)cc1	FXIa inh 42
Cc1ccc(-c2noc(C3CCCN(C(=O)c4ccc(F)cc4F)C3)n2)cc1 (centres undefined)	none
COC(=O)c1ccc(Nc2nc(C)cc(=O)[nH]2)cc1	FXIIa inh 41.5
CC(CN1C(C)CCCC1C)OC(=O)c1ccc(Cl)cc1Cl (centres undefined)	FXIIa inh 45
COc1ccc(C2C(C(C)=O)=C(O)C(=O)N2c2nccs2)cc1OC (centres undefined)	hK5 inh 56.6, FXIIa inh 50.4
COc1ccc(-n2cnnc2SCC(=O)NC2CCCc3ccccc32)cc1 (centres undefined)	none
